Key:
[1] = test system: [Sclerotium] delphinii; test: Antifungal activity against Sclerotium delphinii assessed as fungal growth inhibition at 100 ppm relative to untreated control; assay type: functional; details: Agroathelia delphinii; read-out: GI
How it was run: (§1)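 Fungus precultured on potato dextrose agar (1.5% agar) for four days at 27°C before testing. Compounds tested at 100 ppm in triplicate. Growth inhibition (%) relative to untreated control.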

[2] = test system: Brassica rapa; test: Toxicity against Brassica rapa assessed as plant growth inhibition at 100 ppm relative to untreated control; assay type: organism-based; details: in vivo
How it was run: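 Seedlings held three days at 27°C in darkness, then radicle and hypocotyl lengths measured. Growth inhibition (%) calculated for each organ against control. Each experiment run three times.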

[3] = test system: Rhizoctonia solani; test: Antifungal activity against Rhizoctonia solani assessed as fungal growth inhibition at 100 ppm relative to untreated control; assay type: functional; details: read-out: GI; how it was run: as §1

Row | SMILES | inhibition of growth at 100 ppm [1] | growth inhibition (GI) [2] | inhibition of growth at 100 ppm [3]
1 | O=C(/C=C/c1cccc(F)c1)Oc1cc(CCc2ccccc2)oc(=O)c1 | > 30% | 30% | 40%
2 | O=C(/C=C/c1ccc(Cl)cc1)Oc1cc(CCc2ccccc2)oc(=O)c1 | > 30% | 20% | 10%
3 | Cc1ccc(/C=C/C(=O)Oc2cc(CCc3ccccc3)oc(=O)c2)cc1 | ≤ 10% | 30% | 50%
4 | O=C(/C=C/c1ccc(F)cc1)Oc1cc(CCc2ccccc2)oc(=O)c1 | 10% | 40% | 10%
5 | O=C(/C=C/c1ccccc1)Oc1cc(CCc2ccccc2)oc(=O)c1 | 30% | 30% | 20%
6 | Cc1cc(OC(=O)/C=C/c2cccc(Cl)c2)cc(=O)o1 | 40% | <= 70% | 60%
7 | O=C(/C=C/c1ccccc1F)Oc1cc(CCc2ccccc2)oc(=O)c1 | 10% | 40% | 10%
8 | COc1cc(CCc2ccccc2)oc(=O)c1 [DIHYDRO-5,6-DEHYDROKAWAIN] | 50% | 0% | 50%
9 | Cc1cc(OC(=O)/C=C/c2ccccc2Cl)cc(=O)o1 | 20% | 20% | 60%
10 | Cc1ccc(/C=C/C(=O)Oc2cc(C)oc(=O)c2)cc1 | 10% | 30% | 70%
11 | O=C(/C=C/c1ccccc1Cl)Oc1cc(CCc2ccccc2)oc(=O)c1 | > 30% | 30% | 40%
12 | Cc1cc(OC(=O)/C=C/c2ccc(Cl)cc2)cc(=O)o1 | 30% | > 60% | > 60%
13 | Cc1cc(OC(=O)/C=C/c2ccccc2C)cc(=O)o1 | 20% | 80% | 70%
14 | Cc1cc(OC(=O)/C=C/c2ccccc2)cc(=O)o1 | 20% | 30% | > 60%
15 | Cc1cc(OC(=O)/C=C/c2ccc(C(C)C)cc2)cc(=O)o1 | ≤ 50% | 20% | 80%
16 | Cc1cc(O)cc(=O)o1 [4-HYDROXY-6-METHYLPYRAN-2-ONE] | 20% | – | ≤ 10%
17 | Cc1cc(OC(=O)/C=C/c2ccc(F)cc2)cc(=O)o1 | 30% | > 50% | 70%
18 | Cc1cc(OC(=O)/C=C/c2ccccc2F)cc(=O)o1 | > 40% | 30% | 60%
19 | CC(C)c1ccc(/C=C/C(=O)Oc2cc(CCc3ccccc3)oc(=O)c2)cc1 | > 30% | 10% | 40%
20 | Cc1cccc(/C=C/C(=O)Oc2cc(C)oc(=O)c2)c1 | 40% | 40% | 70%
21 | Cc1cccc(/C=C/C(=O)Oc2cc(CCc3ccccc3)oc(=O)c2)c1 | 30% | 40% | 50%
22 | Cc1cc(OC(=O)/C=C/c2cccc(F)c2)cc(=O)o1 | 30% | > 50% | > 60%
23 | Cc1ccccc1/C=C/C(=O)Oc1cc(CCc2ccccc2)oc(=O)c1 | 40% | > 60% | 50%
24 | O=C(/C=C/c1cccc(Cl)c1)Oc1cc(CCc2ccccc2)oc(=O)c1 | 10% | 50% | 40%

From ChEMBL document CHEMBL3046618, “Syntheses and biological activities of pyranyl-substituted cinnamates” (Biosci Biotechnol Biochem, 2001)
